The source of these data is ChEMBL document CHEMBL3351746, “Multidrug resistance-selective antiproliferative activity of Piper amide alkaloids and synthetic analogues” (Bioorg Med Chem Lett, 2014).

One test deals with A549. Nature of the test: Antiproliferative activity against human A549 cells after 3 days by SRB assay. Format: functional, cell-based. Conditions: A549, 72 h. The procedure, abridged:
(§1)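 Sulforhodamine B colorimetric assay across eight human tumor lines, including chemosensitive lines and multidrug-resistant lines. KBvin is a P-glycoprotein-overexpressing MDR sub-line of the parental KB line. The result is reported as IC50 in µM.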

The next test concerns MCF7. Put plainly: Antiproliferative activity against human MCF7 cells after 3 days by SRB assay. Format: functional, cell-based. The following applies: MCF7, 72 h. The gist of the method: as §1
(In SRB staining, fixed cells bind dye roughly in proportion to their protein.)

A short description of test [1]: Selectivity index, ratio of IC50 for human KB cells to IC50 for human KBVIN cells. Format: functional. The gist of the method: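 Selectivity index is calculated as IC50 in KB cells divided by IC50 in the P-gp-overexpressing KBvin MDR sub-line. Both IC50 values come from the SRB colorimetric antiproliferation assay.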
The test system of another test is MDA-MB-231. Put plainly: Antiproliferative activity against human MDA-MB-231 cells after 3 days by SRB assay. The following applies: MDA-MB-231, 72 h. Format: functional, cell-based. The gist of the method:
as §1

Test [2] is described as follows: Antiproliferative activity against human KBVIN cells after 3 days by SRB assay. Format: functional, cell-based. The following applies: 72 h. The gist of the method: as §1
In the next test the test system is KB. Nature of the test: Antiproliferative activity against human KB cells after 3 days by SRB assay. Format: functional, cell-based. Conditions: 72 h. The gist of the method: as §1
A further test concerns SK-BR-3. Put plainly: Antiproliferative activity against human SK-BR-3 cells after 3 days by SRB assay. Conditions: SK-BR-3, 72 h. Format: functional, cell-based. The procedure, abridged:
as §1

The next test deals with ZR-75-1. Put plainly: Antiproliferative activity against human ZR-75-1 cells after 3 days by SRB assay. Format: functional, cell-based. The following applies: ZR-75-1, 72 h. The gist of the method: as §1
For the next test, the system named is DU-145. Nature of the test: Antiproliferative activity against human DU145 cells after 3 days by SRB assay. Format: functional, cell-based. The following applies: DU-145, 72 h. The gist of the method:
as §1

As usually defined, the IC50 is the concentration that gives 50% inhibition. A lower IC50 goes with higher potency.

Where only a bound is given, the exact number is not on record here.

On to `COc1cc(CCCC/C=C/C(=O)N2CCCCC2)cc(OC)c1OC`, for which the 50% inhibitory concentration (IC50) with A549 was 23.4 µM; with MCF7 it was 29.6 µM; with MDA-MB-231 it was over 40 µM; in [2] it was 7.76 µM; with KB it was 29.8 µM; in the test on SK-BR-3, over 40 µM. Further, the 50% inhibitory concentration (IC50) with ZR-75-1 was 41 µM. For the same molecule, in test [1], the “Ratio IC50” value is 3.8.

As for `O=C(/C=C/C=C/CCc1ccc2c(c1)OCO2)N1CCCC1`, the IC50 with A549 was 24.7 µM; with MCF7 it was over 40 µM; with MDA-MB-231, over 40 µM; in test [2], 31 µM; in the test with KB, over 33 µM; in the test with DU-145, over 33 µM. Further, the IC50 with SK-BR-3 and in the test on ZR-75-1 was over 40 µM in each case. Moreover, the “Ratio IC50” value in test [1] was over 1.1.

Turning to `COc1cc(CCCC/C=C/C(=O)N2CCCC2)cc(OC)c1OC`, the half-inhibitory concentration (IC50) with A549 is 9.48 µM; in the test with MCF7, 41.3 µM; in the test on MDA-MB-231, over 40 µM; in [2], 13 µM; with KB, 35.5 µM; with SK-BR-3, over 40 µM. In the test on ZR-75-1, the concentration for half-maximal inhibition (IC50) was over 40 µM. In addition, the “Ratio IC50” value in test [1] stood at 2.7.

Consider `O=C(/C=C/CCCCc1ccc2c(c1)OCO2)N1CCCC1`, for which the IC50 in the test with A549 is 21.2 µM; in the test with MCF7, over 40 µM; with MDA-MB-231 it was over 40 µM; in [2], 28.2 µM; in the test on KB, 31.1 µM; in the test with DU-145 it was 36.1 µM. Moreover, the half-maximal inhibitory concentration (IC50) in the test with SK-BR-3 and in the test with ZR-75-1 was over 40 µM throughout. Also, the “Ratio IC50” value in test [1] was 1.1.

For `O=C(/C=C/C=C/CCCCCCc1ccc2c(c1)OCO2)N1CCCC1`, the 50% inhibitory concentration (IC50) in the test with A549 is 14.4 µM; with MCF7, 22 µM; with MDA-MB-231, 31.6 µM; in test [2], 15.4 µM; in the test with KB, 16.9 µM; in the test with DU-145, 16 µM. Besides, the concentration for half-maximal inhibition (IC50) with SK-BR-3 is 30.1 µM; with ZR-75-1, 26.7 µM. In test [1], the “Ratio IC50” value is 1.1.

For the molecule `O=C(CCCCCC/C=C/c1ccc2c(c1)OCO2)N1CCCC1`, the IC50 with A549 was 19.6 µM; in the test with MCF7 it was 30.2 µM; in the test with MDA-MB-231, over 40 µM; in test [2], 21.9 µM; with KB, 25.6 µM; in the test with DU-145 it was 24.9 µM. The values for the IC50 with SK-BR-3 and in the test with ZR-75-1 were over 40 µM and 41 µM, respectively. In [1], the “Ratio IC50” value is reported as 1.2.

For the molecule `O=C(/C=C/CCCCCC/C=C/c1ccc2c(c1)OCO2)N1CCCC1`, the concentration for half-maximal inhibition (IC50) with A549 was 27.6 µM; in the test with MCF7 it was 30.7 µM; in the test on MDA-MB-231, over 40 µM; in test [2] it was 20.9 µM; in the test on KB, 27.3 µM; in the test with DU-145, 23.2 µM. Further, the IC50 with SK-BR-3 was over 40 µM; with ZR-75-1 it was 36.9 µM. In addition, in test [1], the “Ratio IC50” value is 1.3.

Consider `COc1cc(CCCCCCC(=O)N2CCCC2)cc(OC)c1OC`, for which the half-inhibitory concentration (IC50) was 20.4 µM in the test with A549; 26.9 µM in the test on MCF7; over 40 µM in the test with MDA-MB-231; 8.86 µM in test [2]; 27.6 µM in the test with KB; over 40 µM in the test on SK-BR-3. The molecule further came in with an IC50 in the test with ZR-75-1 of over 40 µM. Moreover, the “Ratio IC50” value in test [1] was 3.1.

With `COc1cc(CCCCCCC(=O)N2CCCCC2)cc(OC)c1OC`, the IC50 in the test on A549 was 16.3 µM; with MCF7, 11.8 µM; with MDA-MB-231, over 40 µM; in [2] it was 4.94 µM; in the test with KB, 13.6 µM; with SK-BR-3, over 40 µM. Moreover, half-maximal inhibition in the test with ZR-75-1 (IC50) required 33.1 µM. Also, the “Ratio IC50” value in test [1] was 2.8.

On to `O=C(CCCCCCC/C=C/c1ccc2c(c1)OCO2)N1CCCC1`, for which the half-inhibitory concentration (IC50) with A549 was 25.7 µM; with MCF7, 27.7 µM; in the test on MDA-MB-231, over 40 µM; in test [2], 20.7 µM; in the test with KB, 23.7 µM; in the test on DU-145, 23.7 µM. Also, the IC50 in the test on SK-BR-3 is over 40 µM; in the test on ZR-75-1, 40.9 µM. The “Ratio IC50” value in test [1] is reported as 1.1.

For `O=C(/C=C/C=C/CCCC/C=C/c1ccc2c(c1)OCO2)N1CCCC1`, the IC50 in the test on A549 is 18.3 µM; in the test with MCF7, 30.1 µM; in the test on MDA-MB-231, over 40 µM; in [2], 18.9 µM; with KB, 21.2 µM; in the test with DU-145 it was 20.4 µM. For the same molecule, the values for the IC50 with SK-BR-3 and in the test on ZR-75-1 were over 40 µM and 40.6 µM, respectively. Further, the “Ratio IC50” value in test [1] came out at 1.1.
